Data published in ChEMBL document CHEMBL2203262, “The design and synthesis of indazole and pyrazolopyridine based glucokinase activators for the treatment of type 2 diabetes mellitus” (Bioorg Med Chem Lett, 2012).
Converted amounts (≈) assume the structure as drawn.

Tested on: Rattus norvegicus
Assay: Toxicity in Sprague-Dawley rat assessed as hypoglycemia at 10 to 250 mg/kg, po
Format: organism-based
Design: dose 10-250 mg/kg, route oral
Settings: in vivo
Method in brief: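 Oral glucose tolerance test in overnight-fasted Sprague-Dawley rats. Single oral dose of 10–250 mg/kg (suspension in 30% sulfobutylether/water) given at t = −60 min, then 2 g/kg glucose orally at t = 0. Hypoglycemia defined as blood glucose <60 mg/dL. n = 7/group.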

| Compound | Activity |
| --- | --- |
| CCn1cc2c(Oc3cnc(C(=O)N4CCC4)c(F)c3)cc(C(=O)Nc3cnc(C)cn3)cc2n1 | Non-toxic |

Tested on: Rattus norvegicus
Assay: Antidiabetic activity in Sprague-Dawley rat assessed as reduction of plasma glucose AUC excursion at 250 mg/kg, po by oral glucose tolerance test
Format: functional
Design: scale not given: the % may be the effect or the level left
Settings: not given
Method in brief: (§1)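 Sprague-Dawley rats fasted overnight, dosed orally at t = −60 min with 10, 25, 100 or 250 mg/kg as suspension in 30% sulfobutylether/water. Oral glucose challenge 2 g/kg at t = 0 min.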

| Compound | Activity [%] |
| --- | --- |
| CCn1cc2c(Oc3cnc(C(=O)N4CCC4)c(F)c3)cc(C(=O)Nc3cnc(C)cn3)cc2n1 | 22 |

Tested on: Rattus norvegicus
Assay: Antidiabetic activity in po dosed Sprague-Dawley rat assessed as reduction of plasma glucose AUC excursion by oral glucose tolerance test
Format: functional, organism-based
Settings: not given
Method in brief: as §1

| Compound | Activity |
| --- | --- |
| CCn1cc2c(Oc3cnc(C(=O)N4CCC4)c(F)c3)cc(C(=O)Nc3cnc(C)cn3)cc2n1 | Dose-dependent effect |

Tested on: not listed separately
Assay: Fraction unbound in human plasma
Format: ADME, cell-free
Settings: not given

| Compound | fraction unbound |
| --- | --- |
| CCn1cc2c(Oc3cnc(C(=O)N4CCC4)c(F)c3)cc(C(=O)Nc3cnc(C)cn3)cc2n1 | 0.2 |

Tested on: not listed separately
Assay: Fraction unbound in rat plasma
Format: ADME, cell-free
Settings: not given

| Compound | fraction unbound |
| --- | --- |
| CCn1cc2c(Oc3cnc(C(=O)N4CCC4)c(F)c3)cc(C(=O)Nc3cnc(C)cn3)cc2n1 | 0.18 |

Tested on: not listed separately
Assay: Drug excretion in Wistar-Han rat urine at 1 mg/kg, iv
Format: ADME, organism-based
Design: dose 1 mg/kg, route intravenous
Settings: read-out: Drug excretion

| Compound | dose excreted [%] |
| --- | --- |
| CCn1cc2c(Oc3cnc(C(=O)N4CCC4)c(F)c3)cc(C(=O)Nc3cnc(C)cn3)cc2n1 | < 1 |

Tested on: not listed separately
Assay: Oral bioavailability in Wistar-Han rat at 5 mg/kg
Format: ADME, organism-based
Settings: in vivo

| Compound | bioavailability [%] |
| --- | --- |
| CCn1cc2c(Oc3cnc(C(=O)N4CCC4)c(F)c3)cc(C(=O)Nc3cnc(C)cn3)cc2n1 | 69 |

Tested on: not listed separately
Assay: AUC in Wistar-Han rat at 5 mg/kg, po
Format: ADME, organism-based
Design: dose 5 mg/kg, route oral
Settings: plasma
Method in brief: (§2)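 Pharmacokinetics in Wistar-Han rats, n = 3 animals per group. Intravenous dosing was at 1 mg/kg, and oral dosing was at 5 mg/kg. Plasma AUC, Cmax, t1/2, clearance, Vdss and oral bioavailability were derived. Urine was collected after the i.v. dose to assess renal excretion.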

| Compound | AUC [ng·h/mL] |
| --- | --- |
| CCn1cc2c(Oc3cnc(C(=O)N4CCC4)c(F)c3)cc(C(=O)Nc3cnc(C)cn3)cc2n1 | 5440 |

Tested on: not listed separately
Assay: Half life in Wistar-Han rat at 5 mg/kg, po
Format: ADME, organism-based
Design: dose 5 mg/kg, route oral
Settings: in vivo

| Compound | half-life [h] |
| --- | --- |
| CCn1cc2c(Oc3cnc(C(=O)N4CCC4)c(F)c3)cc(C(=O)Nc3cnc(C)cn3)cc2n1 | 2.6 |

Tested on: not listed separately
Assay: Cmax in Wistar-Han rat at 5 mg/kg, po
Format: ADME, organism-based
Design: dose 5 mg/kg, route oral
Settings: in vivo

| Compound | Cmax [ng/mL] |
| --- | --- |
| CCn1cc2c(Oc3cnc(C(=O)N4CCC4)c(F)c3)cc(C(=O)Nc3cnc(C)cn3)cc2n1 | 1490 |

Tested on: not listed separately
Assay: Clearance in Wistar-Han rat at 1 mg/kg, iv
Format: ADME, organism-based
Design: dose 1 mg/kg, route intravenous
Settings: in vivo
Method in brief: (§3)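 Wistar-Han rats, n = 3 animals/group. Single intravenous dose of 1 mg/kg; plasma pharmacokinetic parameters determined.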

| Compound | clearance [mL/min/kg] |
| --- | --- |
| CCn1cc2c(Oc3cnc(C(=O)N4CCC4)c(F)c3)cc(C(=O)Nc3cnc(C)cn3)cc2n1 | 10.5 |

Tested on: not listed separately
Assay: Volume of distribution at steady state in Wistar-Han rat at 1 mg/kg, iv
Format: ADME, organism-based
Design: dose 1 mg/kg, route intravenous
Settings: in vivo, read-out: Vdss
Method in brief: as §3

| Compound | Vd [L/kg] |
| --- | --- |
| CCn1cc2c(Oc3cnc(C(=O)N4CCC4)c(F)c3)cc(C(=O)Nc3cnc(C)cn3)cc2n1 | 0.61 |

Tested on: not listed separately
Assay: Half life in Wistar-Han rat at 1 mg/kg, iv
Format: ADME, organism-based
Design: dose 1 mg/kg, route intravenous
Settings: in vivo
Method in brief: as §3

| Compound | half-life [h] |
| --- | --- |
| CCn1cc2c(Oc3cnc(C(=O)N4CCC4)c(F)c3)cc(C(=O)Nc3cnc(C)cn3)cc2n1 | 1 |

Tested on: not listed separately
Assay: AUC in Wistar-Han rat at 1 mg/kg, iv
Format: ADME, organism-based
Design: dose 1 mg/kg, route intravenous
Settings: plasma
Method in brief: as §2

| Compound | AUC [ng·h/mL] |
| --- | --- |
| CCn1cc2c(Oc3cnc(C(=O)N4CCC4)c(F)c3)cc(C(=O)Nc3cnc(C)cn3)cc2n1 | 1580 |

Tested on: not listed separately
Assay: Cmax in Wistar-Han rat at 1 mg/kg, iv
Format: ADME, organism-based
Design: dose 1 mg/kg, route intravenous
Settings: in vivo
Method in brief: as §3

| Compound | Cmax [ng/mL] |
| --- | --- |
| CCn1cc2c(Oc3cnc(C(=O)N4CCC4)c(F)c3)cc(C(=O)Nc3cnc(C)cn3)cc2n1 | 1820 |

Molecular target: Voltage-gated inwardly rectifying potassium channel KCNH2 (Homo sapiens, UniProt Q12809)
Assay: Inhibition of human ERG by patch clamp assay
Settings: not given

Sequence of Voltage-gated inwardly rectifying potassium channel KCNH2 (Q12809 whole entry): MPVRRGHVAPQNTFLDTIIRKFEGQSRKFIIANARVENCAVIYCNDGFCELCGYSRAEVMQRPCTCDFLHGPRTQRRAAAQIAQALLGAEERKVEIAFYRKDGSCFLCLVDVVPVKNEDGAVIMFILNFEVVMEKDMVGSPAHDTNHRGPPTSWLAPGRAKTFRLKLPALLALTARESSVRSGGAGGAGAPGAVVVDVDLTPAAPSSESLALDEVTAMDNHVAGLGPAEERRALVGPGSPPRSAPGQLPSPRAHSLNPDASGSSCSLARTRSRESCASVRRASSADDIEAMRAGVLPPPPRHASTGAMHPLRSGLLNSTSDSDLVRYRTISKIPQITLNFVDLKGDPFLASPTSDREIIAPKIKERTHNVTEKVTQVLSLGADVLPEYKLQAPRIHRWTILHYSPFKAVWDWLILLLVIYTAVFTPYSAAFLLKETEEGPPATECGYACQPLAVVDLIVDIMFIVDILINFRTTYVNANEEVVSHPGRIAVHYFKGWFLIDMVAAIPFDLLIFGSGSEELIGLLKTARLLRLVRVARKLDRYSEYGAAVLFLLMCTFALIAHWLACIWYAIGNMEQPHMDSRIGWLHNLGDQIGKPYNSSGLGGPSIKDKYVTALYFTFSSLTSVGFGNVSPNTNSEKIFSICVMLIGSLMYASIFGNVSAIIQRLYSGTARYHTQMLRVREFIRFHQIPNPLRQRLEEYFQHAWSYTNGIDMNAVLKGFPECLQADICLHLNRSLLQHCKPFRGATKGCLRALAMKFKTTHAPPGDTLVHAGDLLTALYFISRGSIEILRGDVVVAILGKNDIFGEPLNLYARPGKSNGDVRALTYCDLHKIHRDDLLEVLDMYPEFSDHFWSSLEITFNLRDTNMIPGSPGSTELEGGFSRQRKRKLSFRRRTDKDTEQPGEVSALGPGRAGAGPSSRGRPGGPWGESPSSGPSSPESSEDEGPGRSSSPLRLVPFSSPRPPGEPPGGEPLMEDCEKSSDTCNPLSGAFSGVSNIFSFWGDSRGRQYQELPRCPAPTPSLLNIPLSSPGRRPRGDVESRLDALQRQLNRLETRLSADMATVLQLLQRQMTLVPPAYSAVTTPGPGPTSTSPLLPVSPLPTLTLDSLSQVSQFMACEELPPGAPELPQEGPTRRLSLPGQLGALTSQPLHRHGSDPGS

| Compound | IC50 [µM] |
| --- | --- |
| CCn1cc2c(Oc3cnc(C(=O)N4CCC4)c(F)c3)cc(C(=O)Nc3cnc(C)cn3)cc2n1 | > 300 |

Tested on: not listed separately
Assay: Genotoxicity in micronucleus
Settings: not given

| Compound | Activity |
| --- | --- |
| CCn1cc2c(Oc3cnc(C(=O)N4CCC4)c(F)c3)cc(C(=O)Nc3cnc(C)cn3)cc2n1 | Non-toxic |

Tested on: INS1
Assay: Increase of glucose-stimulated insulin secretion in rat INS-1 cells
Settings: not given

| Compound | EC50 [µM] |
| --- | --- |
| CCn1cc2c(Oc3cnc(C(=O)N4CCC4)c(F)c3)cc(C(=O)Nc3cnc(C)cn3)cc2n1 | 0.17 |

Tested on: Salmonella typhimurium
Assay: Genotoxicity in Salmonella typhimurium by Ames test
Format: toxicity, organism-based
Settings: salmonella enterica subsp. enterica serovar typhimurium

| Compound | Activity |
| --- | --- |
| CCn1cc2c(Oc3cnc(C(=O)N4CCC4)c(F)c3)cc(C(=O)Nc3cnc(C)cn3)cc2n1 | Non-toxic |

Molecular target: T1, Hexokinase-4 (Rattus norvegicus, UniProt P17712)
T1 sequence (P17712 whole entry): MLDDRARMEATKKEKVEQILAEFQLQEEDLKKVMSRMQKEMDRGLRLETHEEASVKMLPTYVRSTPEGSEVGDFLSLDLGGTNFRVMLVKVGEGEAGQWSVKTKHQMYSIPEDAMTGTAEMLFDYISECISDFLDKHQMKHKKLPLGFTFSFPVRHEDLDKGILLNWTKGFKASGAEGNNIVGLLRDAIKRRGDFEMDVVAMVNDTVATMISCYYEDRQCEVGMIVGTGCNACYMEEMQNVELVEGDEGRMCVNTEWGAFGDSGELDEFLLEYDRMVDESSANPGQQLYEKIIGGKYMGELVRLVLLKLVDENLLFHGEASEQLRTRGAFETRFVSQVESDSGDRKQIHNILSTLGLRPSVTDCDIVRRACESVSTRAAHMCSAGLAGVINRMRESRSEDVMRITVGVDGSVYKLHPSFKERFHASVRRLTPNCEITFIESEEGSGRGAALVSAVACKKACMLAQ
Assay: Activation of recombinant rat glucokinase assessed measuring rate of glucose 6-phosphate formation using G6PDH/NADP coupling
Settings: not given
Method in brief: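 Recombinant rat glucokinase; glucose 6-phosphate formation rate followed by G6PDH/NADP coupling. Matrix format: activator at 22 concentrations (0 to 100 µM range as printed) × 16 glucose concentrations (0 to 100 mM). Nonessential activator model fitted; EC50 = concentration giving half-maximal reduction in glucose Km.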

| Compound | EC50 [µM] |
| --- | --- |
| CCn1cc2c(Oc3cnc(C(=O)N4CCC4)c(F)c3)cc(C(=O)Nc3cnc(C)cn3)cc2n1 | 0.35 |

Tested on: not listed separately
Assay: Passive permeability of the compound in dog RRCK cells
Format: ADME, cell-based, Canis lupus familiaris, MDCKII-LE
Settings: MDCK, read-out: permeability
Method in brief: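 Passive permeability measured in the RRCK cell line; reported as 10^-6 cm/s.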

| Compound | Papp [×10⁻⁶ cm/s] |
| --- | --- |
| Cc1cnc(NC(=O)c2cc(Oc3cnc(C(=O)N(C)C)cn3)c3cn(C)nc3c2)cn1 | 20.8 |
| Cc1cnc(NC(=O)c2cc(Oc3cnc(C(=O)N(C)C)c(F)c3)c3cn(C)nc3c2)cn1 | 20.2 |
| Cc1cnc(NC(=O)c2cc(Oc3ccc(S(=O)(=O)N(C)C)cc3)c3cn(C)nc3c2)cn1 | 13.6 |
| CCn1cc2c(Oc3cnc(C(=O)N4CCC4)c(F)c3)cc(C(=O)Nc3cnc(C)cn3)cc2n1 | 16.3 |

Tested on: not listed separately
Assay: Kinetic solubility of the compound
Format: physicochemical
Settings: read-out: Kinetic_solubility

| Compound | solubility kinetic [µM] |
| --- | --- |
| Cc1cnc(NC(=O)c2cc(Oc3cnc(C(=O)N(C)C)cn3)c3cn(C)nc3c2)cn1 | 192 (≈ 83 µg/mL) |
| Cc1cnc(NC(=O)c2cc(Oc3cnc(C(=O)N(C)C)c(F)c3)c3cn(C)nc3c2)cn1 | 328 (≈ 147 µg/mL) |
| Cc1cnc(NC(=O)c2cc(Oc3ccc(S(=O)(=O)N(C)C)cc3)c3cn(C)nc3c2)cn1 | 134 (≈ 62.5 µg/mL) |
| CCn1cc2c(Oc3cnc(C(=O)N4CCC4)c(F)c3)cc(C(=O)Nc3cnc(C)cn3)cc2n1 | 84.8 (≈ 40.3 µg/mL) |

Tested on: not listed separately
Assay: Lipophilicity, log D of the compound by shake flask method
Format: physicochemical
Settings: octanol/water

| Compound | logD |
| --- | --- |
| Cc1cnc(NC(=O)c2cc(Oc3cnc(C(=O)N(C)C)cn3)c3cn(C)nc3c2)cn1 | 0.83 |
| CCn1cc2c(Oc3cnc(C(=O)N4CCC4)c(F)c3)cc(C(=O)Nc3cnc(C)cn3)cc2n1 | 2.01 |

Tested on: not listed separately
Assay: Intrinsic clearance of the compound in human liver microsomes
Format: ADME, Microsome
Settings: read-out: CLH
Method in brief: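 Human liver microsomal stability; intrinsic clearance expressed as ml/min/kg.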

| Compound | CLint scaled [mL/min/kg] |
| --- | --- |
| Cc1cnc(NC(=O)c2cc(Oc3cnc(C(=O)N(C)C)cn3)c3cn(C)nc3c2)cn1 | < 8.5 |
| Cc1cnc(NC(=O)c2cc(Oc3cnc(C(=O)N(C)C)c(F)c3)c3cn(C)nc3c2)cn1 | < 8 |
| Cc1cnc(NC(=O)c2cc(Oc3ccc(S(=O)(=O)N(C)C)cc3)c3cn(C)nc3c2)cn1 | < 8 |
| CCn1cc2c(Oc3cnc(C(=O)N4CCC4)c(F)c3)cc(C(=O)Nc3cnc(C)cn3)cc2n1 | < 8 |

Molecular target: T2, Hexokinase-4 (Homo sapiens, UniProt P35557)
T2 sequence (P35557 whole entry): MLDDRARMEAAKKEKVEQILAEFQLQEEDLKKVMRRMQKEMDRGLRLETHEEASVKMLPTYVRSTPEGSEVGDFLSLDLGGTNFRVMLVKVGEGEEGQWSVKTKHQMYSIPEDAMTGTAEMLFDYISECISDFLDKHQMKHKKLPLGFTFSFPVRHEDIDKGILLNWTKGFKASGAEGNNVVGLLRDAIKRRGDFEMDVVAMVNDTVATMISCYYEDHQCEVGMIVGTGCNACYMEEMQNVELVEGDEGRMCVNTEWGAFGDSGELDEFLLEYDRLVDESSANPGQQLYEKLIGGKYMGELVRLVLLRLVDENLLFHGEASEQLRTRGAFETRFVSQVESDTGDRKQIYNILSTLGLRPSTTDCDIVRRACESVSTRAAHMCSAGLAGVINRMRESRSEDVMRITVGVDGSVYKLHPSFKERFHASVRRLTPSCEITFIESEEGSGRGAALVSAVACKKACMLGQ
Assay: Activation of recombinant human glucokinase assessed measuring rate of glucose 6-phosphate formation using G6PDH/NADP coupling
Settings: not given

| Compound | EC50 [µM] |
| --- | --- |
| Cc1cnc(NC(=O)c2cc(Oc3cnc(C(=O)N(C)C)cn3)c3cn(C)nc3c2)cn1 | 0.99 |
| Cc1cnc(NC(=O)c2cc(Oc3cnc(C(=O)N(C)C)c(F)c3)c3cn(C)nc3c2)cn1 | 0.4 |
| Cc1cnc(NC(=O)c2cc(Oc3ccc(S(=O)(=O)N(C)C)cc3)c3cn(C)nc3c2)cn1 | 0.44 |
| CCn1cc2c(Oc3cnc(C(=O)N4CCC4)c(F)c3)cc(C(=O)Nc3cnc(C)cn3)cc2n1 | 0.12 |
